Screens: PubChem BioAssay, several laboratories
Compounds with a hit are over-represented: about 2.2% of the library has one in this group of screens.
PPC-1+TRAIL kill: compounds killing PPC-1 cancer cells with TRAIL present, primary screen, TRAIL potentiator project, ATPLite luminescence, uHTS; AID 1443, 2008; PPC-1 cells + TRAIL, ATPLite viability luminescence; 0.41% of 220,000 active; cell killing (% activity), % at 4 µM or 5 µM;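 active = cell killing above 50% in the first pass at 4 µM, then a duplicate retest at 5 µM averaging 50% or more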;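 also: plate controls were cells with TRAIL plus DMSO for no effect and medium-only wells lacking cells for full effect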
FLuc inh counter: firefly luciferase enzyme inhibitors, primary screen, artefact control for luciferase-based inhibitor screens, biochemical, luminescence, ATPLite. 10 min. inhibition, % at 10 µM. 1.5% of 200,000 active;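 active = inhibition above about 50% when tested at 10 µM, limit read from the data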
Target sequence (P08659 whole entry, looked up): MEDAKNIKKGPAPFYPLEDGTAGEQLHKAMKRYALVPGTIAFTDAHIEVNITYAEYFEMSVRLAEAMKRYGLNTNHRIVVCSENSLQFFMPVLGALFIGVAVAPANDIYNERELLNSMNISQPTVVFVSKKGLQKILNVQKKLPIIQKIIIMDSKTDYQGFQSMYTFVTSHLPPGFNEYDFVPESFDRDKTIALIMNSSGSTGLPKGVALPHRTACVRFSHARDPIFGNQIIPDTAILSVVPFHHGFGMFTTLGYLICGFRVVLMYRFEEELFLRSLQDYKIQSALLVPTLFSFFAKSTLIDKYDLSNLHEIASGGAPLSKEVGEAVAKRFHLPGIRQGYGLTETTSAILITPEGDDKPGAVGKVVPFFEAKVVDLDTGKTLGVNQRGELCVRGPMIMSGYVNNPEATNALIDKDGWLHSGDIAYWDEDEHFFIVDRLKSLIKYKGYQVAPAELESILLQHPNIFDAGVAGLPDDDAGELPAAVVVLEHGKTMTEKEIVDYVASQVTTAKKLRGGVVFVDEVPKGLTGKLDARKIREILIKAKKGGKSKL
APP 5'UTR act: activators of APP 5'UTR luciferase reporter, primary screen, SH-SY5Y cells; SH-SY5Y APP 5'UTR luciferase reporter, luminescence; zero percent = DMSO vehicle wells; activation, % at 2 µM; 1% of 190,000 active; AID 1276, 2008;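 active = activation above a set limit, based on mean plus 3 SD of controls, cut at about 140% in these data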
C8 TRAIL sens: viability loss with TRAIL in NB7+C8 cells, primary screen, TRAIL sensitizer project, cell-based, ATPlite luminescence | 1% of 360,000 active | inhibition (viability loss, TRAIL sensitization), % at 10 µM;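 active = compounds causing at least 50% loss of cell viability in the single-dose screen, relative to plate controls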
NF-kB neuron act: activators of NF-kB expression in neurons, primary screen, cell-based, HTS. fold change at 12.5 µM. 1.6% of 190,000 active. human neuronal cells, NF-kB reporter expression; hits give high values. AID 1239, 2008; in the data active = fold change above about 3.3
FLuc stim CS: FLuc activators, initial screening, artefact control for FLuc-dependent activation tests, biochemical, ATPlite luminescence | activation factor at 10 µM | 200,000 tested, under 10 active | ATPlite luciferase biochemical, 10 min; 0 = ATP-free wells, 1 = DMSO control | AID 1027, 2008;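 active = luciferase activation factor, scaled between plate controls, of at least 2 with compound at 10 µM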
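System: Luciferase/luciferin detection reagent, cell-free biochemical luciferase assay | Medium: PBS buffer for ATP | Dosing: Test compounds dosed from 2 mM stocks in 100% DMSO | Timing: 10 min at ambient temperature | Signal: Luminescence measurement of luciferase light output | Evaluation: Luciferase activation, seen as luminescence increase over controls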
Active calls of the source: *.

Screening CC(C)NC(=O)C1(C)CCCN1C(=O)c1ccc2c(c1)C(C)(C)CCC2(C)C (stereo unspecified) returned C8 TRAIL sens -8.
Screening CCOC(=O)C1CCCN(C(=O)c2cc3ccccc3oc2=O)C1 (stereo unspecified) returned PPC-1+TRAIL kill 2, FLuc inh counter -5, APP 5'UTR act 2, C8 TRAIL sens 11, NF-kB neuron act 1.4 and FLuc stim CS 1.
CCC1(CC)C(=O)N(c2ccccc2)C(=N)N(c2ccccc2)C1=O was read as C8 TRAIL sens 4.
O=C(Nc1ccc(N2CCCCC2)cc1)c1ccc2ccccc2n1 was read as PPC-1+TRAIL kill 45, FLuc inh counter 54*, APP 5'UTR act 85, C8 TRAIL sens 42, NF-kB neuron act 2.5 and FLuc stim CS 0.5.
For Cc1ccc(N=C2N=C(N)c3ccccc32)cc1C the results were APP 5'UTR act 12 and C8 TRAIL sens 0.
For O=C(Nc1ccc(Cl)cc1)C1=Cc2cc(Cl)ccc2OC1 the results were PPC-1+TRAIL kill -2, FLuc inh counter -3, C8 TRAIL sens -8, NF-kB neuron act 1.3 and FLuc stim CS 1.
For COc1cc2c(cc1NC(=O)C1CCCO1)oc1ccccc12 (stereo unspecified) the results were PPC-1+TRAIL kill -7, FLuc inh counter -2, APP 5'UTR act 162*, C8 TRAIL sens -8, NF-kB neuron act 5.6* and FLuc stim CS 1.
Screening COC(=O)[C@@]12C[C@@H](CC(=O)N3CCN(C(=O)C4CC4)CC3)C(=O)N(Cc3ccccc3)C1=CCC(C)(C)C2 returned C8 TRAIL sens -10.
Screening CCc1c(C)nc2cc(-c3ccc(Cl)cc3)[nH]n2c1=O returned C8 TRAIL sens 0.
Screening CC(C)Oc1ccc(CN2CCCC(CO)(Cc3ccccc3)C2)cc1CO (stereo unspecified) returned C8 TRAIL sens 14.
For CC(C(=O)NCc1ccccc1)N1CCN(c2ccc(F)cc2)CC1 (stereo unspecified) the results were C8 TRAIL sens 2.
`Clc1ccccc1C=NNc1ccccn1` gave C8 TRAIL sens 12.
For Cc1c(Cl)cccc1Nc1nc(N)nc(CSc2ncccn2)n1 the results were PPC-1+TRAIL kill -10, FLuc inh counter -4, APP 5'UTR act 11, C8 TRAIL sens 91*, NF-kB neuron act 1.8 and FLuc stim CS 1.
`CCOc1cc(C2NN=C(c3ccccc3)S2)ccc1OCc1ccc(F)cc1` (stereo unspecified) gave PPC-1+TRAIL kill 30, FLuc inh counter 33, APP 5'UTR act 97, C8 TRAIL sens 27, NF-kB neuron act 4.5* and FLuc stim CS 0.7.
For O=C(Nc1cccc(-n2cnnn2)c1)c1ccncc1 the results were C8 TRAIL sens 18.
Screening CC1=Nc2cc([N+](=O)[O-])ccc2NC(C)(C)C1 returned PPC-1+TRAIL kill 22, FLuc inh counter 6, APP 5'UTR act 136*, C8 TRAIL sens 8, NF-kB neuron act 1.1 and FLuc stim CS 0.9.
`O=C(NCC1CCCO1)c1sc2ccccc2c1Cl` (stereo unspecified) gave PPC-1+TRAIL kill 11, FLuc inh counter 28, APP 5'UTR act 101, C8 TRAIL sens 22, NF-kB neuron act 3.1 and FLuc stim CS 0.7.
`Cc1cc(C(=O)Cn2nc(C(=O)O)c3ccccc3c2=O)c(C)n1C1CC1` gave PPC-1+TRAIL kill -13, FLuc inh counter 11, APP 5'UTR act 26, C8 TRAIL sens 5, NF-kB neuron act 0.75 and FLuc stim CS 0.9.
CC1CCN(c2ccc(NC(=O)c3ccc([N+](=O)[O-])o3)cc2)CC1 was read as C8 TRAIL sens 94*.
Screening Cc1ccc(-n2ncc3c2CC(C)(C)CC3NC(=O)CCc2ccncc2)cc1 (stereo unspecified) returned C8 TRAIL sens -5.
`CC(C)(C)NC(=O)C(c1cccc2ccccc12)n1c(=O)c(-c2cc3ccccc3[nH]2)nc2ccccc21` (stereo unspecified) gave C8 TRAIL sens 2.
Screening Cc1ccc(-c2nn(-c3ccccc3)cc2CO)o1 returned PPC-1+TRAIL kill 22, FLuc inh counter 26, APP 5'UTR act 98, C8 TRAIL sens 16, NF-kB neuron act 3.8* and FLuc stim CS 0.7.
`COc1ccc(C(=O)Nc2nc3ccccc3s2)c(OC)c1` gave C8 TRAIL sens 92*.
`COc1ccc(C(=O)/C=C/c2ccc(O)cc2)c2c1CC(O)C(C)(C)O2` (stereo unspecified) gave C8 TRAIL sens -1.
Screening Oc1ccc(-c2csc(-c3cccnc3)n2)c(O)c1 returned PPC-1+TRAIL kill 1, FLuc inh counter 53*, APP 5'UTR act 71, C8 TRAIL sens 24, NF-kB neuron act 1.1 and FLuc stim CS 0.5.
For O=C(c1ccccc1)c1cc(Cl)ccc1N1C(=O)C=CC1=O the results were PPC-1+TRAIL kill 23, FLuc inh counter 58*, APP 5'UTR act -80, C8 TRAIL sens 2, NF-kB neuron act 0.93 and FLuc stim CS 0.4.
`Cc1ccc(NC(=O)Nc2ccc3c(c2)OCO3)nc1` gave PPC-1+TRAIL kill -11, FLuc inh counter 34, APP 5'UTR act 103, C8 TRAIL sens 26, NF-kB neuron act 4* and FLuc stim CS 0.7.
Screening Nc1c(N(C(=O)Nc2ccc(Cl)c(Cl)c2)C2CCCC2)c(=O)[nH]c(=O)n1Cc1ccccc1 returned PPC-1+TRAIL kill 1, FLuc inh counter -6, APP 5'UTR act -1, C8 TRAIL sens 63*, NF-kB neuron act 0.87 and FLuc stim CS 1.1.
For COc1ccc(Nc2cccc3ccccc23)cc1 the results were C8 TRAIL sens 56*.
For CCN=c1scc(C)n1/N=C/c1ccc(O)c(O)c1O the results were PPC-1+TRAIL kill 20, FLuc inh counter 76*, APP 5'UTR act 10, C8 TRAIL sens 12, NF-kB neuron act 1.5 and FLuc stim CS 0.2.
Screening CC(C)(C)SCCNC(=O)c1ccccc1 returned PPC-1+TRAIL kill -1, FLuc inh counter 0, C8 TRAIL sens -6, NF-kB neuron act 1.8 and FLuc stim CS 1.
